A selection: hits, their analogues and other compounds. The true share with any hit is near 4.6%.
CHO parental Ca: signal in parental CHO cells, OX1R antagonist counter-screen. parental CHO-K1, ATP-induced calcium, Fluo-8 fluorescence. inhibition, % at 5.6 µM. hit rate 0.63% among 330,000. AID 463079;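 active = inhibition above that plate's mean sample inhibition plus 3 SD, cut at about 26% in these data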;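 also: 0% = ATP-challenged DMSO wells and 100% = DMSO wells without ATP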
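Measured by: calcium-sensitive Fluo-8 fluorescence / Test system: CHO parental line / Controls: ATP-challenged DMSO wells low, unchallenged DMSO wells high / Measure: % inhibition / Compound: single nominal dose of 5.6 µM per compound / Replicates: single well per compound, no replicates / Reagent: ATP as calcium-mobilizing challenge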
TAAR1 antagonist: antagonists of human TAAR1. Q96RJ0. CHO RD-HGA16 TAAR1, Fluo-8 calcium fluorescence, antagonist. inhibition, % at 3 µM. hit rate 1.5% among 360,000. AID 624466;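 active = inhibition above a per-plate cutoff, the mean inhibition of test compounds on that plate plus 3 SD, cut at about 49% in these data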;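 also: 0% = DMSO plus EC80 beta-PEA response and 100% = DMSO alone without agonist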
Target sequence (Q96RJ0 whole entry, looked up): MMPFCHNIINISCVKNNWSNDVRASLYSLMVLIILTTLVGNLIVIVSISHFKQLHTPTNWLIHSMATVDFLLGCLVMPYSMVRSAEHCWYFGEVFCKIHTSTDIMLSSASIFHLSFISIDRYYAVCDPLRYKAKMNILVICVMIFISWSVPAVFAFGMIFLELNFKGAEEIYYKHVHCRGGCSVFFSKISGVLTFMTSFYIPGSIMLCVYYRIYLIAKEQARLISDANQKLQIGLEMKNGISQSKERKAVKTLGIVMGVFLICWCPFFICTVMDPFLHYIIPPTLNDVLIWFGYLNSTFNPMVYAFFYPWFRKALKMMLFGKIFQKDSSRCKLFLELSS
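test system = CHO RD-HGA16 cells bearing hTAAR1 | replication = singlicate | controls = DMSO-only wells and EC80 β-PEA-stimulated wells | reagent = EC80 β-phenethylamine stimulus | read-out basis = percent inhibition of PEA-evoked calcium signal, max/basal emission ratio | schedule = seeding 17-24 h prior, 75-min 37 °C, 30-min RT dye loading | signal = kinetic Fluo-8 calcium fluorescence measurement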
OX1R antag-1: OX1R (human) antagonism. O43613. OX1R-expressing cells, FRET antagonist read-out. inhibition, % at 6.6 µM. hit rate 1.8% among 330,000. AID 485270; in the data active = inhibition mostly above about 38%, no sharp cut-off; inactive = mostly below about 40%;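 also: 0% = agonist challenge alone and 100% = reference antagonist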
GPR7 antagonist: blocks human GPR7 receptor signaling; inhibition, % at 4.4 µM; P48145; GPR7-expressing cells, fluorescence antagonist assay; hit rate 1.1% among 290,000; AID 1861; in the data active = inhibition above about 16%, passing the limit was not always enough;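 also: cells stimulated with the agonist NPW; 0% = agonist with vehicle and 100% = vehicle without agonist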
TAAR1 ag: human TAAR1 agonism. CHO RD-HGA16 TAAR1, Fluo-8 calcium fluorescence; vehicle wells 0%, saturating PEA agonist 100%. activation, % at 3 µM. Q96RJ0. hit rate 0.99% among 360,000;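 active = activation above the mean activation of all test compounds in the run plus 3 SD, cut at about 38% in these data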
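System: CHO RD-HGA16 cells carrying human TAAR1 plus Gα16; Incubation: 17-24 h seeding, 75 min 37 °C dye, 30 min RT; Measured by: Fluo-8 fluorescence, 5 s baseline then 140 s kinetic read; Control set: DMSO and PEA EC100; Replication: single well for each compound.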
OX1R antag-2: antagonists of human orexin 1 receptor; inhibition, % at 5 µM; O43613; hit rate 0.43% among 330,000; AID 434989; CHO/OX1R cells, Fluo-8 calcium fluorescence, orexin A;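 active = inhibition above its plate's threshold, mean inhibition of all tested compounds on the plate plus 3 SD, cut at about 37% in these data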;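 also: 0% = orexin A challenge wells and 100% = SB-334867-A antagonist wells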
The depositor's hits bear a star; . = no result given.

SMILES	CHO parental Ca	TAAR1 antagonist	OX1R antag-1	GPR7 antagonist	TAAR1 ag	OX1R antag-2
CCOC(=O)c1cnc(-n2[nH]c(C)c(Cc3ccccc3)c2=O)[nH]c1=O	3	-4	25	17*	0	-6
O=C(CSc1ncccn1)Nc1ccc(Cl)c(S(=O)(=O)N2CCOCC2)c1	-2	-21	5	.	0	-17
Cc1cc(F)ccc1-c1cc(C(=O)NCc2cccc(C(F)(F)F)c2)[nH]n1	.	-16	.	.	5	.
Cn1c(SCC2CCCO2)nnc1-c1cccc([N+](=O)[O-])c1 (centres undefined)	-1	21	50*	-6	12	-16
COc1ccc(-c2c[n+](CC(=O)OC3CC(C)CCC3C(C)C)c3n2CCC3)cc1 (centres undefined)	7	1	4	42*	3	-11
CCOc1ccc(C(C(=O)NCC2CCCO2)N(Cc2cccs2)C(=O)c2snc(C(N)=O)c2N)cc1 (centres undefined)	-5	54*	20	-9	24	-9
Cc1c(Br)c(O)c(Br)c(O)c1/C=N/n1c(-c2ccccc2)n[nH]c1=S	-9	.	44*	-17	.	-14
FC(F)(F)c1nnc(N2CCN(c3ccc(Cl)cc3)CC2)s1	-12	-4	6	8	1	-5
O=C(O)c1ccc(-c2ccc(-c3ccccc3)cc2)s1	10	.	3	9	.	19
NS(=O)(=O)c1ccc(NN=C2CCCCC2)c([N+](=O)[O-])c1	17	6	73*	-7	2	7
CCCN1C(=O)c2ccc(C(=O)NC3=NCCS3)cc2C1=O	-12	1	45*	-11	-2	-43
CC(c1ccccc1)N1C(=O)c2ccc(C(=O)Nc3ccccc3C(=O)O)cc2C1=O (centres undefined)	-2	-30	70*	-7	0	-13
CCCCN(C)C(=O)CCCc1c[nH]c2ccccc12	0	-19	9	19*	1	-10
CCOC(=O)c1cnc(Cc2ccccc2)[nH]c1=O	-9	5	-1	0	1	-9
O=C(NCc1ccccc1)C(Cc1ccccc1)NS(=O)(=O)c1cccc2nsnc12 (centres undefined)	-17	6	24	7	1	-10
CCOC(=O)c1[nH]c(C)c(C(=O)OCC)c1C	-17	-29	15	-10	-2	-8
C1=C(CCNc2ncnc3c2[nH]c2ccccc23)CCCC1	69*	41	46	41*	16	16
CC(=O)N1CCN(c2ccc([N+](=O)[O-])c(NCC3CCCO3)c2)CC1 (centres undefined)	-14	0	79*	4	6	-9
N=c1c(C(=O)NCC2CCCO2)cc2c(=O)n3ccccc3nc2n1C1CCCCC1 (centres undefined)	-5	-15	53	-2	0	-9
COc1ccc(-c2csc(NC(=O)c3ccc(S(C)(=O)=O)cc3)n2)cc1	17	53*	14	-8	27	0
COc1ccc(-n2c(-c3ccccc3)c[n+]3c2CCC3)cc1	-1	-21	17	-4	8	9
Cc1ccc(/C=C/c2nnc(-c3cccs3)o2)cc1	-28	-31	42*	2	-4	-10
CC1(C(=O)O)CCC(C(=O)Nc2cccc(F)c2)C1(C)C (centres undefined)	-7	-11	3	-10	-1	-2
CCN(CC)CCNC(=O)c1ccc(NC(=O)c2ccc(-n3cncn3)c([N+](=O)[O-])c2)cc1	.	-18	.	.	12	.
CCOc1cc(CNCCO)cc(Br)c1OCc1ccccc1Cl	4	18	0	10	46*	10
CCCCC(=O)N(C)c1c(CC)nc2c(OCC(N)=O)cccn12	.	10	.	.	0	.
COc1cccc(NC(=O)C2CCCN(S(C)(=O)=O)C2)c1 (centres undefined)	-3	2	14	1	3	-7
COc1ccc(N2CCN(C(=S)Nc3ccccc3)CC2)cc1	-5	-1	7	-11	1	-11

Screens from PubChem.
